Bioassay records (PubChem BioAssay)
Rows were chosen to be rich in hits. Some 2.2% of all compounds tested hit in one or more screens of this group.
M5 PAM: CHRM5 positive allosteric modulation. P08912. CHO-K1 hM5, Fluo-8 calcium, ACh EC20 PAM; 0% = ACh EC20, 100% = ACh EC100. activation, % at 3 µM. hit rate 0.3% among 360,000;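 active = activation above the run cutoff, the mean activation of all test compounds plus 3 SD, cut at about 18% in these data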
Target sequence (P08912 whole entry, looked up): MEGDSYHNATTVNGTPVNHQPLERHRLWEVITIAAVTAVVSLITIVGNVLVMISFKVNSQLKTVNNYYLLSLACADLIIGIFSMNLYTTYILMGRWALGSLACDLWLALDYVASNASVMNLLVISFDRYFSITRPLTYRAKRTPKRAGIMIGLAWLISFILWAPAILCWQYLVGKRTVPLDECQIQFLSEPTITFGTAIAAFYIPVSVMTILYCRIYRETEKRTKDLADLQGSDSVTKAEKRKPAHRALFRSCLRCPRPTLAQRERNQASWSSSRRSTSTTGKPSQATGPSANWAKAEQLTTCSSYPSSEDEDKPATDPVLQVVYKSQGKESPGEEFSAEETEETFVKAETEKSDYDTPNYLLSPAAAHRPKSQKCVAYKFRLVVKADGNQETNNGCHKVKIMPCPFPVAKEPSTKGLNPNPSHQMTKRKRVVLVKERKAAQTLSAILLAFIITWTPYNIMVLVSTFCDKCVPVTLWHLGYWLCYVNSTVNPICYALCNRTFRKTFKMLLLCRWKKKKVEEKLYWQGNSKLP
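system = human M5 receptor in CHO-K1 cells | compound = one concentration, 3 µM final (nominal) | schedule = Post-acetylcholine fluorescence recording 140 s | signal = Fluo-8 calcium dye fluorescence, kinetic read | benchmarks = low control EC20 acetylcholine (0%), high control EC100 acetylcholine (100%) | repeats = singlicate, one well per test compound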
CHRM5 agonist: CHRM5 agonism in calcium assay | P08912 | hit rate 0.19% among 360,000 | activation, % at 3 µM | CHO-K1 hM5 cells, Fluo-8 calcium fluorescence; 0% DMSO wells, 100% maximal acetylcholine response;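 active = activation above the run's mean over test compounds plus 3 SD, cut at about 23% in these data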;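 also: signal is peak over basal fluorescence ratio across the kinetic read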
CHRM1 PAM: human CHRM1 positive allosteric modulation; P11229; CHO-K1 hM1, Fluo-8 calcium fluorescence, ACh EC20; 0% = ACh EC20, 100% = maximal ACh; activation, % at 3 µM; hit rate 0.088% among 360,000; in the data active = activation above about 19%, passing the limit was not always enough
CHRM5 antagonist: antagonists of human muscarinic M5 receptor (CHRM5); CHO-hM5 cells, Fluo-8 calcium fluorescence, ACh EC80; inhibition, % at 3 µM; hit rate 0.59% among 360,000; AID 624040;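 active = inhibition above a per-plate cutoff, the mean of that plate's test compounds plus 3 SD, cut at about 27% in these data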
CHRM1 agonist: agonists of human M1 muscarinic receptor. P11229. CHO-K1 hM1, Fluo-8 calcium fluorescence, agonist mode; 0% DMSO, 100% acetylcholine EC100. activation, % at 3 µM. hit rate 0.33% among 360,000. AID 588814;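 active = activation above the run's mean compound activation plus 3 SD, cut at about 16% in these data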;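 also: peak over basal fluorescence ratio within a 140 s kinetic read after compound addition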
M1 antag: antagonists of human M1 muscarinic receptor | P11229 | CHO-K1 hM1, Fluo-8 calcium fluorescence, ACh EC80 antagonist | inhibition, % at 3 µM | hit rate 1.3% among 360,000;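 active = percent inhibition above its own plate's cutoff, namely the mean of that plate's compound wells plus 3 SD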;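 also: peak over basal fluorescence ratio during 140 s after agonist addition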
A number is an active result; i = inactive; nt = no result shown.

SMILES | M5 PAM | CHRM5 agonist | CHRM1 PAM | CHRM5 antagonist | CHRM1 agonist | M1 antag
Cc1nc2c(OCc3cccc(Cl)c3)cccn2c1N(C)Cc1cccs1 | i | i | i | i | i | 34
O=C(N/N=C\c1c(O)ccc2ccccc12)c1cncc(Br)c1 | i | 67 | i | i | 42 | i
Cc1cccc(C(=O)NC(=S)NNC(=O)c2ccc(Cl)cc2)c1 | i | 90 | i | 30 | 93 | 37
COc1cccc(C2SCC(=O)N2c2ccc(C)cc2)c1OC (configuration not stated) | i | i | i | i | i | 58
COc1ccc2c(c1)CCc1cnc(N)nc1-2 | i | i | i | i | i | i
Cc1ccc(NC(=O)CN(C)C(=O)C(c2ccccc2)c2ccccc2)cc1 | i | i | i | i | i | i
FC(F)(F)c1ccc2c(c1)n(Cc1ccccc1)c1[n+]2CCCCC1 | i | i | i | i | i | 49.1
CCOc1ccc(-c2c(C(=O)N/N=C/c3ccc(C)cc3)nnn2-c2nonc2N)cc1 | i | i | i | i | 19 | i
CN(C)c1ccc(-c2csc(C(O)c3ccc(F)cc3)n2)cc1 (configuration not stated) | i | 30 | i | i | 18 | i
COc1cc(C23CCCN(CCC(C(C)(C)C)C2)C32OCCO2)cc(OC)c1OC (configuration not stated) | i | i | nt | i | nt | nt
Cc1cc(C)c(C)c(S(=O)(=O)N2CCN(c3ncnc4ccccc34)CC2)c1C | i | i | i | i | i | i
Cc1cc(/C=C2\SC(=S)NC2=O)c(C)n1-c1ccccc1 | i | i | i | i | i | i
CN(CC(=O)Nc1ccc(Cl)c(Cl)c1)CC(=O)N1CCCCCC1 | i | i | i | i | i | 70.6
O=C(CCCCCn1c(=S)[nH]c2cc3c(cc2c1=O)OCO3)N1CCN(C2CCCCC2)CC1 | i | i | i | 31 | i | 37
CN(CC(=O)NCC1CCCCC1)CC(=O)Nc1ccccc1Br | i | i | i | i | i | i
CC(Oc1ccc(Cl)cc1)c1ccnn1S(=O)(=O)c1ccc(Cl)cc1 (configuration not stated) | i | i | i | i | i | i
CCCCN(C(=O)c1ccc(Cl)cc1)C1CC2CCC(C1)N2C (configuration not stated) | i | i | i | i | i | 28.3
COc1ccccc1Cn1c(C)c(C(=O)NCc2ccc(C#N)cc2)sc1=O | i | 27.9 | i | i | 16.3 | 31.9
Cn1c(CCN2CCN(c3ccccn3)CC2)nc2cc(NS(=O)(=O)c3ccccc3)ccc21 | i | i | i | i | i | 69
COc1cc(N=c2c([N+](=O)[O-])nn(-c3ccc4c(c3)OCCO4)n2O)cc(OC)c1 | i | i | i | i | i | i
O=C(/C=C/c1ccccc1Cl)NCCCn1ccnc1 | i | i | i | i | i | i
CCC(=O)c1ccc(OCC(=O)N(Cc2nnc(-c3ccccc3Cl)o2)C2CC2)cc1 | i | i | i | i | i | i
CC(C)c1c(C(=O)N/N=C/c2cccnc2)nnn1-c1nonc1N | i | i | i | i | i | i
COC(=O)[C@]12CCCCC=C1N(Cc1cccc3ccccc13)C(=O)[C@H](CC(=O)N1CCN(C(=O)C3CC3)CC1)C2 | i | i | nt | i | nt | nt
COc1ccc(-c2cc(C(=O)N(C)CC(=O)Nc3cccc(F)c3)c3ccccc3n2)cc1OC | i | i | i | i | i | 37
SMILES | M5 PAM | CHRM5 agonist | CHRM1 PAM | CHRM5 antagonist | CHRM1 agonist | M1 antag
O=C(NCc1ccc(Cl)cc1)c1ccc(CNc2c(N3CCCC3)c(=O)c2=O)cc1 | i | i | i | i | i | i
CC1CCCCN1CCNC(=O)c1ccc2c(c1)N(Cc1ccccc1F)C(=O)c1ccccc1S2=O (configuration not stated) | i | i | i | i | i | 48
CCC1CCCCN1CCCNC(=O)CSc1nc2nc(C)c(Cc3ccccc3Cl)c(C)n2n1 (configuration not stated) | i | i | i | i | i | 51
CC(=O)Nc1cccc(NC(=O)C2CCCN2C(=O)Nc2cccc(F)c2)c1 (configuration not stated) | 20.7 | i | i | i | i | i
COc1cc(CNCc2ccc(Br)cc2)cc(OC)c1 | i | i | i | i | i | i
Cc1ccc(Cc2c(C)nc3nc(SCC(=O)NCCCN4CCCCC4)nn3c2C)cc1 | i | i | i | i | i | 26.4
COc1ccc(-c2csc3ncnc(NCCCO)c23)cc1 | i | i | i | i | i | i
CCc1noc(C)c1C(=O)Nc1ccccc1N1CCOCC1 | i | i | i | i | i | i
O=[N+]([O-])c1cccnc1N1CCC(c2cc(-c3cccc(C(F)(F)F)c3)n[nH]2)CC1 | i | i | i | i | i | 22.3
OC(COC(c1ccccc1)c1ccccc1)CN1CCN(c2cccc(Cl)c2)CC1 (configuration not stated) | i | i | i | i | i | i
CCCCN(C)CCCNC(=O)c1ccc2c(c1)N(CC)C(=O)c1ccccc1S2=O (configuration not stated) | i | i | i | i | i | 47
Cc1cc(=O)n2c3ccccc3n(CC(O)CN3CCN(CCO)CC3)c2c1C#N (configuration not stated) | i | i | i | i | i | i
CC(=O)O/N=C1\C(=O)N(Cc2ccc(C)cc2)c2ccccc21 | i | i | i | i | 24 | i
CC(=O)Nc1ccc(S(=O)(=O)N(C)c2ccc(OCC(=O)Nc3ccccc3C(C)=O)cc2)cc1 | i | i | i | i | i | 36
COc1ccc(S(=O)(=O)N2CCCCC2)cc1NC(=O)CN(Cc1ccco1)Cc1ccco1 | i | i | i | 43 | i | 44
N=C(N)SCc1ncccc1O | i | i | i | i | i | i
Oc1ccc(-c2n[nH]c(C(F)(F)F)c2-c2ccccc2)c(O)c1 | i | i | i | 64 | i | 42
CCN(CC)CCCNc1ncnc2scc(-c3ccc(F)cc3)c12 | i | i | i | i | i | 34
Cc1ccc(C(=O)CCC(=O)N2CCN(C/C=C/c3ccccc3)CC2)cc1 | i | i | i | i | 24 | i
O=C(NCCN1CCCC1)c1ccc2c(c1)N(Cc1ccc(F)cc1)C(=O)c1ccccc1S2=O (configuration not stated) | i | i | i | i | i | i
COCCn1c(SCC(=O)Nc2cccc(C)n2)nnc1-c1ccco1 | i | i | i | i | i | i
CN(C)c1ccc(C=NNc2nc3c([nH]2)c(=O)n(C)c(=O)n3C)cc1 | i | i | i | i | i | 24
Cc1sc2ncnc(N3CCN(S(=O)(=O)c4ccc(F)cc4)CC3)c2c1C | i | i | i | i | i | 29.4
